Source: PMC4969713 (Journal of Alzheimer's Disease, 2016)
Where a name gives a salt, the structure may show the parent alone.

Tests used:
[1] = target: human recombinant H2 receptors (Homo sapiens, UniProt P25021); assay: Amthamine-induced cAMP accumulation in CHO-K1 cells; assay type: cell-based
Summary of the method: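 CHO-K1 cells exogenously expressing recombinant human H2 receptor were stimulated with 50 nM amthamine. Intracellular cAMP accumulation was registered, and blockade of this response by test compound was measured.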

5-HT1B receptor = details: Table 2; cited from earlier work
Adrenergic α1D = Adrenergic α1D (Homo sapiens, UniProt P25100); assay: Radioligand competition, adrenergic α1D; assay type: binding
Sequence of Adrenergic α1D (P25100 whole entry): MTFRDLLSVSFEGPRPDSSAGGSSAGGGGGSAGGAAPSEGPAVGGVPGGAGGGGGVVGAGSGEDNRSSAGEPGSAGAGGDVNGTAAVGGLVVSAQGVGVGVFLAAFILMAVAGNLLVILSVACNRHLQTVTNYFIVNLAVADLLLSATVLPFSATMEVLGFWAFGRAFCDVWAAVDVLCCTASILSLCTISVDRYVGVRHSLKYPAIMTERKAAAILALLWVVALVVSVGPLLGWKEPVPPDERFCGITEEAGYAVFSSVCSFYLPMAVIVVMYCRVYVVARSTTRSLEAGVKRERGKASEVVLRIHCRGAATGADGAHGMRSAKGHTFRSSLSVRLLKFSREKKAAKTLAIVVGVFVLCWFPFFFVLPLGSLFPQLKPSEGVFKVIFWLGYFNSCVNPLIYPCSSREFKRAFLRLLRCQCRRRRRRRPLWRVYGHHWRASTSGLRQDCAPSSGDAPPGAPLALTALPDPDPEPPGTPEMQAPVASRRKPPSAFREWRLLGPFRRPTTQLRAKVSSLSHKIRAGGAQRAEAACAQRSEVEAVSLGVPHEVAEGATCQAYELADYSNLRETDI

Solubility in water = assay type: physicochemical; details: pH 7.4
[2] = target: norpinephrine transporter (Homo sapiens, UniProt P23975); assay: Target panel binding, norpinephrine transporter
[3] = tested on: outbreed male and female rats; assay: Reproductive toxicology in rats; assay type: in vivo
Summary of the method: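 Outbred male and female rats weighing 220–250 g received test compound in 0.9% physiological solution intragastrically at 1.0 or 25.0 mg/kg. Assessments covered embryotoxicity, offspring development, mating and fertilization capability, and reproductive function.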

sodium channel (Site 2) = assay: Target panel binding, sodium channel
Caco-2 permeability = details: human
Adrenergic α1B = Adrenergic α1B (Homo sapiens, UniProt P35368); assay: Radioligand competition, adrenergic α1B; assay type: binding
Sequence of Adrenergic α1B (P35368 whole entry): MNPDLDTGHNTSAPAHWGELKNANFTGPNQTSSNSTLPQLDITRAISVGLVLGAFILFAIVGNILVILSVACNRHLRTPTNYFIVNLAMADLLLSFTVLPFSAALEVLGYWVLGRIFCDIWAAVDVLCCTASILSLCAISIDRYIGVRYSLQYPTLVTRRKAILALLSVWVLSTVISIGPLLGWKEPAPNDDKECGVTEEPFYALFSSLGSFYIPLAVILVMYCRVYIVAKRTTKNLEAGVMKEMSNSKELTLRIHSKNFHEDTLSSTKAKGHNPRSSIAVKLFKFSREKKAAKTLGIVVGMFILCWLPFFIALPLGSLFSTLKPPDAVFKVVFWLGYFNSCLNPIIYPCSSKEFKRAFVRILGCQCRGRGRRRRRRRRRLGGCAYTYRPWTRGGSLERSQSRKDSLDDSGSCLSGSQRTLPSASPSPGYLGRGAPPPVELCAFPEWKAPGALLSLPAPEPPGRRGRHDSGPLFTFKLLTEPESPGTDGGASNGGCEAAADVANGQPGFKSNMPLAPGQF

P-glycoprotein = P-glycoprotein (Homo sapiens, UniProt P08183); assay: Pgp-Glo ATPase assay; assay type: biochemical
Sequence of P-glycoprotein (P08183 whole entry): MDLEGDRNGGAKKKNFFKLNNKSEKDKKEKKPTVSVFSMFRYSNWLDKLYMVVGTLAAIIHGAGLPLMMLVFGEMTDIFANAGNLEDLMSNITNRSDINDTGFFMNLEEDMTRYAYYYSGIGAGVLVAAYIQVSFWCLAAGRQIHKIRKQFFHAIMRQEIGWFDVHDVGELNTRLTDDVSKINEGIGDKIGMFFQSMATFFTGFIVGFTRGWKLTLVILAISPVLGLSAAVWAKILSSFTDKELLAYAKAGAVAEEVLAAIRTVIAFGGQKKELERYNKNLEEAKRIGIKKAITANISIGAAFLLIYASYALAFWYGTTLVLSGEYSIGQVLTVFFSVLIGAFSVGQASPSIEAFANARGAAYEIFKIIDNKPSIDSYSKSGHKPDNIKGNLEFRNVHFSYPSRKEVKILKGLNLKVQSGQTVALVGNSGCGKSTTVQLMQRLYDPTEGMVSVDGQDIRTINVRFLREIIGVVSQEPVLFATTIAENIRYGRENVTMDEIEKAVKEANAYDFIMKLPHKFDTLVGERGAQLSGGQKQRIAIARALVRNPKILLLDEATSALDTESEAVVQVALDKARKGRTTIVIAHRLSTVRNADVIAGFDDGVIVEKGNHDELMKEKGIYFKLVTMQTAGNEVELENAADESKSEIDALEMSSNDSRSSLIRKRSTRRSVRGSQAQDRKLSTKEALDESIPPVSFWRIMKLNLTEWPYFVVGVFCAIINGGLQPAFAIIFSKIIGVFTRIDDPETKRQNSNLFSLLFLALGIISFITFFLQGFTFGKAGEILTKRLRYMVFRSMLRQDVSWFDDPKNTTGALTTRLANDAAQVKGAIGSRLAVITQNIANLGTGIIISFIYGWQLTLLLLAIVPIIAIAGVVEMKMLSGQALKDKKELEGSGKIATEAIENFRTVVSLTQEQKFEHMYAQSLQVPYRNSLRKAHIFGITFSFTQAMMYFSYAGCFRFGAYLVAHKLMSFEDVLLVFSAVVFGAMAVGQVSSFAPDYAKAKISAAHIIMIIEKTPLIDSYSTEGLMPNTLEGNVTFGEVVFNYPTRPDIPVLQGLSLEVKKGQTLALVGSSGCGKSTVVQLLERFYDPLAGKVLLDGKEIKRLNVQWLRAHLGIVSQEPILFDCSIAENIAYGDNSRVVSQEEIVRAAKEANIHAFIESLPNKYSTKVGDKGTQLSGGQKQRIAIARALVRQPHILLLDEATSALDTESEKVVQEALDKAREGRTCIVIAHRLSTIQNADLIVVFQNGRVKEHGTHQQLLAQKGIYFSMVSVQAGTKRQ
Summary of the method: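 P-glycoprotein ATPase activity was measured with the Pgp-Glo assay system per the manufacturer's protocol. Orthovanadate-sensitive activity was determined in the presence of test compound.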

BALB/c mice [4] = assay: Passive avoidance, MK-801-induced amnesia, mice; assay type: in vivo
Pharmacokinetics in dogs = assay type: in vivo, dogs (Beagle); details: for Cmax / Tmax / half-life / AUC: Beagle, dog, blood
Wistar rats = assay: 180 days toxicity, rats; assay type: in vivo
[5] = tested on: rhesus macaques (Macaca Mulatta); assay: 30 days toxicity, monkeys; assay type: in vivo; details: 5 mg/kg PO daily
male BALB/c mice [6] = assay: Elevated Platform test; assay type: in vivo; details: IP; Lorazepam 0.05 mg/kg, AVN-101 0.2 mg/kg; initial 2 min
male BALB/c mice [7] = assay: Novel object recognition, scopolamine-induced; assay type: in vivo; details: 1.0 mg/kg scopolamine; memantine 10 mg/kg; SB-742457 0.2 or 1.0 mg/kg
Summary of the method: (§1)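 All drugs were dissolved in saline and given IP; control animals received saline vehicle. Each group had at least 8 male BALB/c mice. Read-out was novel object recognition index, reported as mean ± SE.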

male adult SHK mice = assay: 14 days toxicity, mice; assay type: in vivo; details: 5 mg/kg PO daily
Summary of the method: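 Mice randomly assigned to a vehicle group or a 5 mg/kg group.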

CYP2C19 = CYP2C19 (Homo sapiens, UniProt P33261); assay: Metabolism by recombinant CYP2C19; assay type: in vitro ADME
Sequence of CYP2C19 (P33261 whole entry): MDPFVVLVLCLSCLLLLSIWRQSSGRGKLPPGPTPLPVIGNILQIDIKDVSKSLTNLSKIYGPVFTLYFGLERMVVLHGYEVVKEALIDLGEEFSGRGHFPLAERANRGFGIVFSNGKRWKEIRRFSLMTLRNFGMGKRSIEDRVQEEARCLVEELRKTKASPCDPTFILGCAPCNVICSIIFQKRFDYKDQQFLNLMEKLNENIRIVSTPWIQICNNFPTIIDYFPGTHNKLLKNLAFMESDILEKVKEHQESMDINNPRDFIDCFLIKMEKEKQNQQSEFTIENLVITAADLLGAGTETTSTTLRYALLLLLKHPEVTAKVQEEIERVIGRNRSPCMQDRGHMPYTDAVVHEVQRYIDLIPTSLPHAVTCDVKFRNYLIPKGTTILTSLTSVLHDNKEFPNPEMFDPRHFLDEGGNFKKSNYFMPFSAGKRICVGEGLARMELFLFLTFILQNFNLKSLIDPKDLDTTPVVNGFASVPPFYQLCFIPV

5-HT1A receptor = 5-HT1A receptor (Homo sapiens, UniProt P08908); assay: Radioligand binding competition, 5-HT1A
Sequence of 5-HT1A receptor (P08908 whole entry): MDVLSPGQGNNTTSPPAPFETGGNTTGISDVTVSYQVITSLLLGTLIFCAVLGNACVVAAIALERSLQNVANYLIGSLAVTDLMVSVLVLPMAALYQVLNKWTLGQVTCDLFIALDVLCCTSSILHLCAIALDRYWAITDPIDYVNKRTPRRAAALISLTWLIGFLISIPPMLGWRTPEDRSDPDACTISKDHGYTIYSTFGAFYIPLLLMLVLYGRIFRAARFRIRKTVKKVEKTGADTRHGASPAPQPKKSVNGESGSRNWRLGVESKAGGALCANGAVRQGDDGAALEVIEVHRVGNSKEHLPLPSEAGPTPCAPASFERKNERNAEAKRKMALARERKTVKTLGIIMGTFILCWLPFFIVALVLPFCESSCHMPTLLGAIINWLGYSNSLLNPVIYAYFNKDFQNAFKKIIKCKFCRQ

male BALB/c mice [8] = assay: Elevated Plus-Maze; assay type: in vivo; details: IP; Buspirone 5 mg/kg; M2 0.05, 0.5, 1.0, 5.0 mg/kg
Summary of the method: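 Elevated plus-maze in mice. Read-outs were open/closed arm time ratio, open/closed visit ratio, defecations and total visits. Each treated group was compared with the placebo group by Student t-test.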

Adrenergic α2A = Adrenergic α2A (Homo sapiens, UniProt P08913); assay: Radioligand competition, adrenergic α2A; assay type: binding; details: Ki
Sequence of Adrenergic α2A (P08913 whole entry): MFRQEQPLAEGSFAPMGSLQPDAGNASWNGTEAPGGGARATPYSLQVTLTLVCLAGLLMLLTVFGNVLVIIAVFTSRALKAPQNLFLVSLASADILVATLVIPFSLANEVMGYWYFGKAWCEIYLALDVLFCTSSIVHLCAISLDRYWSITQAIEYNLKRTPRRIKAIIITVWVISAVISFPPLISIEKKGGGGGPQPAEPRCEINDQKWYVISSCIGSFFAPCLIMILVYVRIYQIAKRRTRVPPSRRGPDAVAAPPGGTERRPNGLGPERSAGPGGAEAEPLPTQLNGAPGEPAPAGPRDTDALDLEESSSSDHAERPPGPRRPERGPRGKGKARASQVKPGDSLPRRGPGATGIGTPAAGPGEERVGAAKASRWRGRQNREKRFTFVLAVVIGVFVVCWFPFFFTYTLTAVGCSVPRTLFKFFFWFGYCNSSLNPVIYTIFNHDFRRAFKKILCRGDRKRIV

[9] = Metabolism in human microsomes; assay type: in vitro ADME; details: for Remaining quantity: HLM
hKv4.3-hKCh1P2.2 (Ito) = hKv4.3-hKCh1P2.2 (Ito) (Homo sapiens, UniProt Q9UK17); assay: Cardiac channel inhibition, Ito; assay type: cell-based
Sequence of hKv4.3-hKCh1P2.2 (Ito) (Q9UK17 whole entry): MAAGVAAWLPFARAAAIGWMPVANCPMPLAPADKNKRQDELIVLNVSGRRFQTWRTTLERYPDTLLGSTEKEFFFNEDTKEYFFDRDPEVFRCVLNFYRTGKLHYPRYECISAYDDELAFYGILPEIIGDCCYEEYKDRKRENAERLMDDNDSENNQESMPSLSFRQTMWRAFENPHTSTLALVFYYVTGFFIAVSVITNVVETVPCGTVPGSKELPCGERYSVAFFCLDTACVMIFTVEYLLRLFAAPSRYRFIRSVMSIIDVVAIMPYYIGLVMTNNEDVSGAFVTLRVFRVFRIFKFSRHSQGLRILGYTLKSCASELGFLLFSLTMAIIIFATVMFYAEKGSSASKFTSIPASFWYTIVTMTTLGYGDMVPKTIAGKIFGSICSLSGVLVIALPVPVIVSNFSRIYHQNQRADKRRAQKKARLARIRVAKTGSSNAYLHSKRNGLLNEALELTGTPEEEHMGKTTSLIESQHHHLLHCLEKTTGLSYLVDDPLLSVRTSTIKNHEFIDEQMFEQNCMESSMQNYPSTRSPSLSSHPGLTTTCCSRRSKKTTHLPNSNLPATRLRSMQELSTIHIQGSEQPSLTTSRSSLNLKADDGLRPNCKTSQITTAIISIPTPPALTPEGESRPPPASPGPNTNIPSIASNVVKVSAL

BALB/c mice [10] = assay: Porsolt forced swim test; assay type: in vivo; details: AVN-101 0.05 mg/kg IP once daily for 4 days
sigma 1 receptor = sigma 1 receptor (Homo sapiens, UniProt Q99720); assay: Target panel binding, sigma 1
Sequence of sigma 1 receptor (Q99720 whole entry, species assumed): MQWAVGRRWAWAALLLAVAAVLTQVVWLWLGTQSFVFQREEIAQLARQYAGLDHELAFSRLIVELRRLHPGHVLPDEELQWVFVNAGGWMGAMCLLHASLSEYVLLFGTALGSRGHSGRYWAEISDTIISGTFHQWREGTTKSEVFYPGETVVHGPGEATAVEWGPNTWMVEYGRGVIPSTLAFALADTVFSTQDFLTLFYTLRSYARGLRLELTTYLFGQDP

male BALB/c mice [11] = assay: Passive avoidance, scopolamine-induced amnesia, mice; assay type: in vivo
[12] = Stability in monkey blood plasma; assay type: in vitro ADME; details: 30-min incubation, room temperature
male BALB/c mice [13] = assay: Novel object recognition, MK-801-induced; assay type: in vivo; details: 0.2 mg/kg MK-801; memantine 10 mg/kg; SB-742457 0.2 or 1.0 mg/kg
Summary of the method: as §1

hERG potassium channel = hERG potassium channel (Homo sapiens, UniProt Q12809); assay: hERG single cell patch clamp in HEK cells

Sequence of human recombinant H2 receptors (P25021 whole entry): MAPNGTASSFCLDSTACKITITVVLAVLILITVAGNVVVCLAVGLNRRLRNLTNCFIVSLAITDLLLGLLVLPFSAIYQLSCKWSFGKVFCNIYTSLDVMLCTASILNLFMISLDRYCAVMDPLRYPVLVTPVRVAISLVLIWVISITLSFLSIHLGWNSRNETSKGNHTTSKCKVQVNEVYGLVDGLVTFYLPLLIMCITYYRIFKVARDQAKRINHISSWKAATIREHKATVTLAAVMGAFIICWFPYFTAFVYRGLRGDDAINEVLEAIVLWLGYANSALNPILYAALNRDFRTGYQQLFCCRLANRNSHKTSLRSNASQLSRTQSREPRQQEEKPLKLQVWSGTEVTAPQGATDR

For Cc1ccc2c(c1)c1c(n2CCc2ccccc2)CCN(C)C1 [AVN-101, 2,8-dimethyl-5-penethyl-2,3,4,5-tetra-hydro-1h-pyrido[[4,3-B]]indole hydrochloride], the receptor activation [1] is given as “activated neither H1 nor H2 receptors”, the “blockade of agonist-induced cell response” value ([1]; 50 nM amthamine, cAMP accumulation) is given as “effectively blocked” and the Ki (5-HT1B receptor) is given as 720 nM. For the same molecule, the Ki (Adrenergic α1D) was 30.2 nM, the solubility (Solubility in water) was 194 mg/mL and the binding [2] was “does not bind”. The “reproductive function, male rats” value ([3]; 1.0 and 25.0 mg/kg intragastrically daily for 48 days) was “no reproductive function alteration”, the “effect in female rats dosed prior to pairing” value ([3]; daily for 15 days prior to pairing) was “reduction in the body mass increase of the pregnant rats and their posterity” and the “embryotoxic / teratogenic effect” value ([3]; doses up to 25.0 mg/kg, male or female) was “neither embryotoxic nor teratogenic effect”. For the same molecule, the binding (sodium channel (Site 2)) was “does not bind”, the Papp (Caco-2 permeability) was 19 ± 1.8 ×10⁻⁶ cm/s and the Papp B→A (Caco-2 permeability) was 21 ± 2.1 ×10⁻⁶ cm/s. For the same molecule, the Ki (Adrenergic α1B) was 9.4 nM, the EC50 (P-glycoprotein) was roughly 50000 nM and the “effect on Pgp ATP-ase activity” value (P-glycoprotein; orthovanadate-sensitive ATPase) was “strong activation”. The “effect on MK-801-induced amnesia” value (BALB/c mice [4]; IP) was “dose-dependently prevented”, the anti-amnesic dose (BALB/c mice [4]; MK-801 model) was 0.5 mg/kg and the Fabs (Pharmacokinetics in dogs; AVN-101 PO 10 mg/kg vs IV 2 mg/kg) was 4.6%. The Cmax (Pharmacokinetics in dogs; iv, 1 mg/kg) was 13.7 ng/mL, the Tmax (Pharmacokinetics in dogs; iv, 1 mg/kg) was 1 min and the half-life (Pharmacokinetics in dogs; iv, 1 mg/kg) was 20.9 min. For the same molecule, the AUC (Pharmacokinetics in dogs; iv, 2 mg/kg) was 498 ng·h/mL, the Cmax (Pharmacokinetics in dogs; iv, 2 mg/kg) was 3740 ng/mL and the Tmax (Pharmacokinetics in dogs; iv, 2 mg/kg) was 1 min. The half-life (Pharmacokinetics in dogs; iv, 2 mg/kg) was 29.8 min, the AUC (Pharmacokinetics in dogs; po, 5 mg/kg) was 31.6 ng·h/mL and the Cmax (Pharmacokinetics in dogs; po, 5 mg/kg) was 9.1 ng/mL. It also gave a Tmax (Pharmacokinetics in dogs; po, 5 mg/kg) of 240 min, an AUC (Pharmacokinetics in dogs; po, 10 mg/kg) of 114 ng·h/mL and a Cmax (Pharmacokinetics in dogs; po, 10 mg/kg) of 23 ng/mL. For the same molecule, the Tmax (Pharmacokinetics in dogs; po, 10 mg/kg) was 60 min, the half-life (Pharmacokinetics in dogs; po, 10 mg/kg) was 366 min and the toxic effects (Wistar rats; 5 mg/kg PO daily) was “severe hepatotoxic and moderate cardiotoxic effects”. The toxic effects (Wistar rats; 0.25 and 0.5 mg/kg PO daily) was “substantially less noticeable”, the signs of toxicity [5] was “did not show any signs of toxicity” and the “duration of freezing behavior” value (male BALB/c mice [6]) was “significantly reduced duration of the freezing behavior”. For the same molecule, the “effect on deficit in novel object recognition” value (male BALB/c mice [7]) was “partially reverse”, the signs of toxicity (male adult SHK mice) was “No signs of toxicity” and the remaining at 0.5 h, 2 µM (CYP2C19) was 1%. The Ki (5-HT1A receptor) was greater than 30 nM, the “anxiolytic effect (open/closed arm time and visits, defecations)” value (male BALB/c mice [8]) was “clear anxiolytic effects” and the Ki (Adrenergic α2A) was 0.41 to 3.6 nM. For the same molecule, the k el ([9]; 1μM) was 0.335, the “original AVN-101 consumed” value ([9]; 2μM, 30-min incubation) was 57% and the Remaining quantity ([9]; AVN-101 1 μM, 7.9 min) was 3.0%. The Remaining quantity ([9]; AVN-101 1 μM, 30 min) was 2%, the Remaining quantity ([9]; AVN-101 2 μM, 7.9 min) was 40.0% and the Remaining quantity ([9]; AVN-101 2 μM, 30 min) was 43%. For the same molecule, the half-life at 1 µM ([9]; human, liver microsomes) was 2.07 min, the microsomal CLint at 1 µM ([9]; human, liver microsomes) was 335 µL/min/mg and the IC50 (hKv4.3-hKCh1P2.2 (Ito)) was 14800 nM. The inhibition at 31.6 µM (hKv4.3-hKCh1P2.2 (Ito); read-out: % Inhibition at 31.6μM) was 66%, the “decrease in immobility time” value (BALB/c mice [10]) was “comparable to that observed with either Fluoxetine or Desipramine” and the binding (sigma 1 receptor) was “does not bind”. For the same molecule, the “reversal of scopolamine-induced amnesia vs comparators” value (male BALB/c mice [11]; AVN-101 5 mg/kg IP) was “equal to or more effective than either memantine or tacrine”, the “lowest dose with preventative effect on scopolamine-induced amnesic parameters” value (male BALB/c mice [11]; IP, scopolamine 0.3 mg/kg) was 0.02 mg/kg and the anti-amnesic dose (male BALB/c mice [11]; scopolamine model) was 0.05 mg/kg. The “residual amount of original compound” value [12] was 45%, the “effect on deficit in novel object recognition” value (male BALB/c mice [13]) was “partially reverse” and the IC50 (hERG potassium channel) was 580 nM.
